# Experimental data: ChEMBL document CHEMBL3865799, “Synthesis of a series of novel dihydroartemisinin monomers and dimers containing chalcone as a linker and their anticancer activity” (Eur J Med Chem, 2016)
# How the values were obtained:
# [1] = test system: HL-60; assay: Induction of apoptosis in human HL60 cells assessed as cell shrinkage after 24 hrs phase contrast microscopic analysis; assay type: functional, cell-based
# Procedure, shortened: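 HL-60 cells at 0.5 × 10^6 cells/ml treated 24 h with compound at 0.2, 0.5, 1 or 5 (DMSO vehicle). Treated and control cells photographed under a phase contrast microscope at 20× and scored for morphology.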
# [2] = test system: HL-60; assay: Induction of apoptosis in human HL60 cells assessed as condensation of nuclei after 24 hrs by hoechst 33258 staining-based microscopic analysis; assay type: functional, cell-based
# Procedure, shortened: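 HL-60 cells at 0.5 × 10^6/ml were treated for 24 h with […] compound in DMSO vehicle (<0.2%). Cells were fixed in cold acetic acid:methanol (1:3) for 1 h on ice, spread on slides and air-dried overnight. Slides were stained with Hoechst 33258 for 30 min, mounted in glycerol:PBS and viewed by fluorescence microscopy at 20×. Morphology was checked by phase contrast. One of three experiments shown.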
# [3] = Cytotoxicity against human HepG2 cells assessed as cell growth inhibition at 1 uM after 48 hrs by MTT assay; assay type: functional; conditions: HepG2, 48 h, read-out: GI
# Procedure, shortened: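 Adherent lines at 70–75% confluence, grown at 37 °C in 5% CO2 with 10% FCS. Exposed 48 h to compound in DMSO (vehicle <0.2% v/v). MTT dye added 3 h before termination; formazan dissolved in DMSO, OD 570 nm with 620 nm reference. Growth inhibition expressed as % of untreated; IC50 taken from the dose series.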
# [4] = Cell cycle arrest in human HL60 cells assessed as accumulation at subG0 phase at 1 uM after 24 hrs by propidium iodide-DNA fluorescence based FACS analysis (reference value: 5 %); assay type: functional; conditions: HL-60
# Procedure, shortened: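 HL-60 cells seeded at 0.5 × 10^6 cells/ml, exposed 24 h to compound (DMSO vehicle, <0.2% v/v). Pelleted at 400×g, PBS-washed, fixed in 70% ethanol at 4 °C overnight. RNase A treatment at 37 °C for 1.30 h, then propidium iodide staining for 20 min. Flow cytometry on 10,000 events, FL2-A vs FL2-W; subG0 (apoptotic) and phase populations gated.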
Compound,Activity [1],Activity [2],inhibition of growth at 1 µM [3],Activity [4]
C[C@H]1[C@@H](OCCOc2ccc(/C=C/C(=O)c3ccc(O)cc3)cc2)O[C@@H]2O[C@@]3(C)CC[C@H]4[C@H](C)CC[C@@H]1[C@@]24OO3,Dose-dependent effect,Dose-dependent effect,23.8%,
C[C@H]1[C@@H](OCCOc2cccc(C(=O)/C=C/c3ccc(O)cc3)c2)O[C@@H]2O[C@@]3(C)CC[C@H]4[C@H](C)CC[C@@H]1[C@@]24OO3,Dose-dependent effect,Dose-dependent effect,29.6%,65%
